Data published in ChEMBL document CHEMBL4014308, “Amphiphilic Tobramycin-Lysine Conjugates Sensitize Multidrug Resistant Gram-Negative Bacteria to Rifampicin and Minocycline” (J Med Chem, 2017).
Active and inactive are the calls of the source. The rule behind the calls is not given here.

Legend:
Pseudomonas aeruginosa [1] = assay: Antibacterial activity against gentamicin/tobramycin-resistant Pseudomonas aeruginosa isolate CANWARD-2011 96846 after 18 hrs by microtiter dilution assay; type: functional; conditions: isolate CANWARD-2011 96846, 18 h
How it was run: (§1)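 Broth microdilution following CLSI guidelines. An overnight culture was adjusted to 0.5 McFarland in saline, then diluted 1:50 in Mueller-Hinton broth. This inoculum was added in equal volume to 2-fold serial dilutions of agent in MHB and incubated 18 h at 37 °C. MIC was the lowest concentration with no visible growth.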

Pseudomonas aeruginosa [2] = assay: Antibacterial activity against multidrug/extremely drug-resistant/colistin-susceptible Pseudomonas aeruginosa isolate 100036 after 18 hrs by microtiter dilution assay; type: functional; conditions: isolate 100036, 18 h; how it was run: as §1
Pseudomonas aeruginosa [3] = assay: Antibacterial activity against multidrug/extremely drug-resistant/colistin-susceptible Pseudomonas aeruginosa isolate P264-104354 after 18 hrs by microtiter dilution assay; type: functional; conditions: isolate P264-104354, 18 h; how it was run: as §1
Pseudomonas aeruginosa [4] = assay: Antibacterial activity against multidrug/extremely drug-resistant/colistin-resistant Pseudomonas aeruginosa isolate 91433 after 18 hrs by microtiter dilution assay; type: functional; conditions: isolate 91433, 18 h; how it was run: as §1
Pseudomonas aeruginosa [5] = assay: Synergistic antibacterial activity against Pseudomonas aeruginosa PAO1 after 18 hrs in presence of erythromycin by checkerboard assay; type: functional; conditions: PAO1, 18 h
How it was run: (§2)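 Checkerboard in MHB: antibiotic diluted along one axis and adjuvant along the other (10 × 7 matrix). Inoculum was a 1:50 dilution in MHB of a 0.5 McFarland saline suspension; incubated 18 h at 37 °C. Each FIC = concentration in the no-growth well divided by the MIC alone; FIC index = sum of both FICs. ≤0.5 synergy, 0.5–4 no interaction, ≥4 antagonism.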

Pseudomonas aeruginosa [6] = assay: Synergistic antibacterial activity against Pseudomonas aeruginosa PAO1 after 18 hrs in presence of trimethoprim by checkerboard assay; type: functional; conditions: PAO1, 18 h; how it was run: as §2
Pseudomonas aeruginosa [7] = assay: Synergistic antibacterial activity against Pseudomonas aeruginosa PAO1 after 18 hrs in presence of amikacin by checkerboard assay; type: functional; conditions: PAO1, 18 h; how it was run: as §2
Pseudomonas aeruginosa [8] = assay: Potentiation of moxifloxacin-induced antibacterial activity against Pseudomonas aeruginosa PAO1 at 4 ug/ml after 18 hrs by checkerboard assay; type: functional
How it was run: (§3)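 Checkerboard in Mueller-Hinton broth: antibiotic serially diluted along one axis and adjuvant along the other (10 × 7 matrix). Inoculum from a 0.5 McFarland saline suspension diluted 1:50 in MHB; 18 h at 37 °C, then plate read. MIC is the lowest concentration with no growth. FIC of each agent is its concentration in a no-growth well divided by its MIC alone; FIC index is the sum of both. FIC index ≤0.5 counts as synergy.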

Pseudomonas aeruginosa [9] = assay: Potentiation of rifampicin-induced antibacterial activity against multidrug/extremely drug-resistant/colistin-susceptible Pseudomonas aeruginosa isolate 101885 at 4 ug/ml after 18 hrs by checkerboard assay; type: functional; how it was run: as §3
Pseudomonas aeruginosa [10] = assay: Potentiation of rifampicin-induced antibacterial activity against multidrug/extremely drug-resistant/colistin-susceptible Pseudomonas aeruginosa isolate P259-96918 at 4 ug/ml after 18 hrs by checkerboard assay; type: functional; how it was run: as §3
Pseudomonas aeruginosa [11] = assay: Potentiation of rifampicin-induced antibacterial activity against multidrug/extremely drug-resistant/colistin-resistant Pseudomonas aeruginosa isolate 91433 assessed as fold reduction in rifampicin MIC at 4 ug/ml after 18 hrs by checkerboard assay relative to control; type: functional
How it was run: (§4)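 Checkerboard in Mueller-Hinton broth, 10 × 7 matrix, with the adjuvant held at 4 µg/mL. Inoculum from a 0.5 McFarland suspension diluted 1:50; 18 h at 37 °C. Antibiotic MIC (lowest concentration with no growth) with adjuvant is compared with the antibiotic MIC alone, giving a fold reduction.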

Pseudomonas aeruginosa [12] = assay: Potentiation of rifampicin-induced antibacterial activity against multidrug/extremely drug-resistant/colistin-resistant Pseudomonas aeruginosa isolate 91433 at 4 ug/ml after 18 hrs by checkerboard assay; type: functional; how it was run: as §3
Pseudomonas aeruginosa [13] = assay: Potentiation of rifampicin-induced antibacterial activity against multidrug/extremely drug-resistant/colistin-resistant Pseudomonas aeruginosa isolate 101243 assessed as fold reduction in rifampicin MIC at 4 ug/ml after 18 hrs by checkerboard assay relative to control; type: functional; how it was run: as §4
Acinetobacter baumannii [14] = assay: Antibacterial activity against multidrug-resistant Acinetobacter baumannii AB031 after 18 hrs by microtiter dilution assay; type: functional; conditions: AB031, 18 h; how it was run: as §1
Klebsiella pneumoniae [15] = assay: Antibacterial activity against multidrug-resistant Klebsiella pneumoniae 116381 after 18 hrs by microtiter dilution assay; type: functional; conditions: Klebsiella pneumoniae, 116381, 18 h; how it was run: as §1
Acinetobacter baumannii [16] = assay: Synergistic antibacterial activity against multidrug-resistant Acinetobacter baumannii AB031 after 18 hrs in presence of rifampicin by checkerboard assay; type: functional; conditions: AB031, 18 h
How it was run: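 Checkerboard in MHB with a 10 × 7 matrix: antibiotic serially diluted along one axis, adjuvant along the other. Inoculum was a 1:50 dilution of a 0.5 McFarland suspension, incubated 18 h at 37 °C and read on a plate reader. Each FIC is the concentration in a no-growth well divided by the MIC alone; FIC index is their sum, with ≤0.5 taken as synergy.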

Acinetobacter baumannii [17] = assay: Potentiation of rifampicin-induced antibacterial activity against multidrug-resistant Acinetobacter baumannii AB027 at 4 ug/ml after 18 hrs by checkerboard assay; type: functional; how it was run: as §3
Enterobacter cloacae = assay: Potentiation of minocycline-induced antibacterial activity against multidrug-resistant Enterobacter cloacae 117029 at 4 ug/ml after 18 hrs by checkerboard assay; type: functional; how it was run: as §3
Klebsiella pneumoniae [18] = assay: Potentiation of rifampicin-induced antibacterial activity against multidrug-resistant Klebsiella pneumoniae 116381 at 4 ug/ml after 18 hrs by checkerboard assay; type: functional; how it was run: as §3
Pseudomonas aeruginosa [19] = assay: Bactericidal activity against Pseudomonas aeruginosa PAO1 at 2 times antibacterial MIC after 30 mins; type: functional
How it was run: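 Time-kill with P. aeruginosa PAO1. A 0.5 McFarland suspension was diluted 1:50 in LB broth and exposed to agent in PBS (pH 7.2) at 1/2×, 1×, 2× or 4× MIC at 37 °C for 6 h. Samples at 0, 10, 30, 60, 90, 120, 240 and 360 min were serially diluted in PBS, plated on LB agar, and colonies counted after 20 h at 37 °C.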

Pseudomonas aeruginosa [20] = assay: Potentiation of minocycline-induced antibacterial activity against Pseudomonas aeruginosa PAO1 after 25 serial passages at 0.125 times MIC by microtiter dilution assay; type: functional
How it was run: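 Sequential passaging of wild-type PAO1 with single drugs or drug combinations. MIC was tested in MHB for 18 h. Cells from the well at half the MIC were adjusted to 0.5 McFarland in saline, diluted 1:50 in fresh MHB and used for the next MIC test. This was repeated for 25 passages, and the fold change in MIC was plotted against passage number.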

[21] = Cytotoxicity against human JIMT1 cells assessed as cell viability at 20 uM after 48 hrs by MTS assay relative to control; type: cell-based, JIMT-1; conditions: read-out: Activity
How it was run: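 DU145 and JIMT-1 grown in DMEM with 10% FBS and penicillin/streptomycin at 37 °C, 5% CO2. 7500–9000 cells/well were seeded for 24 h, then treated at 2.5–30 µM (final) for 48 h. MTS reagent (20% v/v) added for 4 h and OD read at 490 nm after blank subtraction; viability expressed relative to vehicle control.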

[22] = Ratio of cytotoxic concentration against human DU145 cells to synergistic concentration for Pseudomonas aeruginosa PAO1 in presence of rifampicin
[23] = Ratio of cytotoxic concentration against human JIMT1 cells to synergistic concentration for Pseudomonas aeruginosa PAO1 in presence of rifampicin

Compound: Cl.Cl.Cl.Cl.Cl.Cl.Cl.NCCCC[C@H](N)C(=O)N(CCCCCCCCCCCCO[C@@H]1[C@@H](O[C@H]2O[C@H](CO)[C@@H](O)[C@H](N)[C@H]2O)[C@H](N)C[C@H](N)[C@H]1O[C@H]1O[C@H](CN)[C@@H](O)C[C@H]1N)Cc1c2ccccc2c(Cl)c2ccccc12
- MIC (Pseudomonas aeruginosa [1]): 32 µg/mL
- MIC (Pseudomonas aeruginosa [2]): 32 µg/mL
- MIC (Pseudomonas aeruginosa [3]): 32 µg/mL
- MIC (Pseudomonas aeruginosa [4]): 8 µg/mL
- MIC (Pseudomonas aeruginosa [5]): 4 µg/mL
- MIC (Pseudomonas aeruginosa [6]): 2 µg/mL
- MIC (Pseudomonas aeruginosa [7]): 2 µg/mL
- fractional inhibitory concentration index (FICI) (Pseudomonas aeruginosa [8]): 0.313
- fractional inhibitory concentration index (FICI) (Pseudomonas aeruginosa [9]): 0.094
- fractional inhibitory concentration index (FICI) (Pseudomonas aeruginosa [10]): 0.039
- fold change (FC) (Pseudomonas aeruginosa [11]): 8
- fractional inhibitory concentration index (FICI) (Pseudomonas aeruginosa [12]): 0.5
- fold change (FC) (Pseudomonas aeruginosa [13]): 32
- MIC (Acinetobacter baumannii [14]): 16 to 32 µg/mL
- MIC (Klebsiella pneumoniae [15]): 256 µg/mL
- MIC (Acinetobacter baumannii [16]): 1 µg/mL
- fractional inhibitory concentration index (FICI) (Acinetobacter baumannii [17]): 0.079
- fractional inhibitory concentration index (FICI) (Enterobacter cloacae): 0.062
- fractional inhibitory concentration index (FICI) (Klebsiella pneumoniae [18]): 0.047
- Activity (Pseudomonas aeruginosa [19]): Active
- Activity (Pseudomonas aeruginosa [20]): Active
- viability at 48 h, 20 µM [21]: > 50%
- Ratio [22]: 6
- Ratio [23]: 6
